This is a sample that favours compounds with a hit; in the whole collection about 6.3% have one here.
Ecoli WT expand: growth inhibitors of wild-type E. coli, primary screen, strain BW25113, expanded library, OD600; OD600 absorbance; growth inhibition, % at 100 µM; 98,000 compounds, 0.15% hits;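 active = growth inhibition above about 50% at one test dose, limit read from the data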;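 also: growth measured after 20 h incubation at 37 °C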
PostGolgi yeast: phenotypic screen on post-Golgi transport, primary screen | AID 739, 2007 | inhibition, % at 10 µM | post-Golgi transport phenotypic cell assay | 98,000 compounds, 0.9% hits;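 also: yeast cells grown in 1536-well plates; yeast grown about 18 h at 30C before absorbance read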
PostGolgi ctrl: growth inhibition of yeast control strain, primary screen, counter-screen for post-Golgi transport modulator project; inhibition, % at 10 µM; efflux-deficient yeast background strain, growth absorbance A615, 16 h; 98,000 compounds, 5% hits
tolC growth inh: growth inhibitors of E. coli tolC mutant, primary screen, strain BW25113 ΔtolC::kan, 384-well; OD615; growth inhibition, % at 10 µM (by protocol); 65,000 compounds, 2.2% hits; AID 573, 2007;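 active = growth inhibition at or above a cutoff equal to the mean over every tested compound plus 3 SD, cut at about 60% in these data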;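 also: growth measured after 20 h incubation at 37 °C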
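Material: E. coli BW25113 ΔtolC::kan, tolC deletion mutant strain. Measure: percent growth inhibition. Schedule: 37 °C, 20 h exposure. Doses: single-point testing at 10 µM. Signal: A615 absorbance measurement. Buffer or medium: kanamycin-containing LB broth (50 µg/mL).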
* = called active by the depositor. Rule as the data show it, unless noted: active = inhibition above about 30%; inactive = the rest.

For CCN(CC)S(=O)(=O)c1ccc(N2CCOCC2)c(NC(=O)C(=O)c2c(-c3ccccc3)cc3ccccn23)c1 the results were Ecoli WT expand -14, PostGolgi yeast 72* and PostGolgi ctrl 98*.
O=C(NCc1ccc2[nH]c3c(c2c1)CCCC3)N1CCOCC1 was read as Ecoli WT expand 1, PostGolgi yeast 21, PostGolgi ctrl 30* and tolC growth inh -7.
O=C(CSc1nc(-c2ccco2)cc(C(F)(F)F)n1)N1CCSCC1 was read as tolC growth inh 16.
`CCSc1nnc(NC(=O)c2nc(-c3ccccc3)n(-c3ccccc3)n2)s1` gave Ecoli WT expand -8, PostGolgi yeast 2, PostGolgi ctrl 16 and tolC growth inh 78*.
`CCC(NC(=O)Nc1nnc(C(F)(F)F)s1)(C(F)(F)F)C(F)(F)F` gave Ecoli WT expand 58*, PostGolgi yeast -4, PostGolgi ctrl 17 and tolC growth inh 4.
For CCc1nnc(NC2=NCCC2)s1 the results were Ecoli WT expand 2, PostGolgi yeast 7, PostGolgi ctrl 33* and tolC growth inh 3.
`COc1nc(-c2ccccc2)cc(-c2ccc(OC)c(OC)c2)n1` gave Ecoli WT expand -22, PostGolgi yeast 7, PostGolgi ctrl 38* and tolC growth inh 33.
Cc1cccc(C)c1-n1c(SCC(=O)NCc2ccco2)nc2ccccc2c1=O was read as Ecoli WT expand -5, PostGolgi yeast 5 and PostGolgi ctrl 8.
`O=C(/C=C/c1ccccc1)NC(NC(=S)Nc1cc(Cl)ccc1Cl)C(Cl)(Cl)Cl` (stereo unspecified) gave Ecoli WT expand -1, PostGolgi yeast -9 and PostGolgi ctrl -1.
Screening C=C(C)Cc1c(C)nc(-c2ccccc2)[nH]c1=O returned Ecoli WT expand 0, PostGolgi yeast 3, PostGolgi ctrl 4 and tolC growth inh -4.
`O=C(N/C(=C\c1cccnc1)C(=O)N1CCOCC1)c1cccc(Br)c1` gave Ecoli WT expand 2, PostGolgi yeast 5 and PostGolgi ctrl 2.
Cc1noc(C)c1CSc1nnnn1-c1ccc(Cl)cc1 was read as Ecoli WT expand 0, PostGolgi yeast 18, PostGolgi ctrl 30* and tolC growth inh 2.
For CCC(C)(C(=O)NC1CCCC1)N(C(=O)CC1NC(=O)NC1=O)c1ccc(C)cc1 (stereo unspecified) the results were Ecoli WT expand 8, PostGolgi yeast -7 and PostGolgi ctrl -3.
`Cc1ccc(/C(O)=C2\C(=O)C(=O)N(c3cc(C)on3)C2c2cccc(Br)c2)cc1` (stereo unspecified) gave Ecoli WT expand -7, PostGolgi yeast 2, PostGolgi ctrl -1 and tolC growth inh 65*.
COC(=O)c1c(NC(C)=O)sc(Cc2ccccc2)c1C was read as Ecoli WT expand -1, PostGolgi yeast -3 and PostGolgi ctrl 26.
`CC(=O)N1CCN(C(=O)COc2ccc(Br)cc2)CC1` gave Ecoli WT expand 8, PostGolgi yeast -2, PostGolgi ctrl 11 and tolC growth inh -8.
O=C(CSCC(=O)N1CCCCC1)Nc1nc(-c2ccc(Cl)s2)cs1 was read as Ecoli WT expand -22, PostGolgi yeast 32*, PostGolgi ctrl 72* and tolC growth inh 46.
`CCC(C(=O)c1ccc(O)cc1)c1ccccc1` (stereo unspecified) gave Ecoli WT expand 14, PostGolgi yeast 1, PostGolgi ctrl 36* and tolC growth inh 22.
Screening CCN(CC)S(=O)(=O)c1cccc2nsnc12 returned Ecoli WT expand 7, PostGolgi yeast 1, PostGolgi ctrl 49* and tolC growth inh 5.
Screening CN(CCCNC(=O)COc1cc(=O)n(C)c2ccccc12)Cc1ccccc1 returned Ecoli WT expand -5, PostGolgi yeast 6, PostGolgi ctrl 5 and tolC growth inh -14.
For Nc1nc(CSc2n[nH]c(-c3ccccc3)n2)nc(Nc2ccccc2)n1 the results were Ecoli WT expand -5, PostGolgi yeast 2, PostGolgi ctrl 6 and tolC growth inh 34.
Screening CCOC(=O)C1=C(c2ccccc2)N(C)C(=O)NC1c1ccc(O)c(OC)c1 (stereo unspecified) returned Ecoli WT expand 4, PostGolgi yeast 18, PostGolgi ctrl 31* and tolC growth inh -18.
`CC(=O)OCCOc1nc(N(C)C)nc(N(C)C)n1` gave Ecoli WT expand -1, PostGolgi yeast 6, PostGolgi ctrl 1 and tolC growth inh -11.
`Cc1[nH]n2c(=O)cc(C(C)C)nc2c1-c1ccccc1` gave Ecoli WT expand -7, PostGolgi yeast 3, PostGolgi ctrl 10 and tolC growth inh 54.
COc1ccc(Cl)cc1NC(=O)CSc1nc(N2CCCCC2)nc(N2CCCCC2)n1 was read as Ecoli WT expand -11, PostGolgi yeast 8, PostGolgi ctrl -7 and tolC growth inh 4.
